Where only a bound is given, the exact number is not on record here.

Series [1] is described as follows: Intrinsic clearance in rat liver microsomes. The format is ADME. Particulars: read-out: CLH (converted). Background: Microsomes from liver hold many membrane-bound enzymes, among them those of drug oxidation.
Series [2] addresses T1, cAMP and cAMP-inhibited cGMP 3',5'-cyclic phosphodiesterase 10A (Homo sapiens, UniProt Q9Y233). The series can be described thus: Inhibition of PDE10A (unknown origin) at 10 uM. In outline: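 Potency against PDE10A is given as the concentration giving 50% inhibition (IC50, nM). Where no IC50 was obtained, the value is percent inhibition at 10 μM.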
The target in series [3] is T1, cAMP and cAMP-inhibited cGMP 3',5'-cyclic phosphodiesterase 10A. The series can be described thus: Inhibition of PDE10A (unknown origin).
Series [4] has the same target. The series can be described thus: Inhibition of PDE10A (unknown origin) at 2 uM.

T1 sequence (Q9Y233 whole entry): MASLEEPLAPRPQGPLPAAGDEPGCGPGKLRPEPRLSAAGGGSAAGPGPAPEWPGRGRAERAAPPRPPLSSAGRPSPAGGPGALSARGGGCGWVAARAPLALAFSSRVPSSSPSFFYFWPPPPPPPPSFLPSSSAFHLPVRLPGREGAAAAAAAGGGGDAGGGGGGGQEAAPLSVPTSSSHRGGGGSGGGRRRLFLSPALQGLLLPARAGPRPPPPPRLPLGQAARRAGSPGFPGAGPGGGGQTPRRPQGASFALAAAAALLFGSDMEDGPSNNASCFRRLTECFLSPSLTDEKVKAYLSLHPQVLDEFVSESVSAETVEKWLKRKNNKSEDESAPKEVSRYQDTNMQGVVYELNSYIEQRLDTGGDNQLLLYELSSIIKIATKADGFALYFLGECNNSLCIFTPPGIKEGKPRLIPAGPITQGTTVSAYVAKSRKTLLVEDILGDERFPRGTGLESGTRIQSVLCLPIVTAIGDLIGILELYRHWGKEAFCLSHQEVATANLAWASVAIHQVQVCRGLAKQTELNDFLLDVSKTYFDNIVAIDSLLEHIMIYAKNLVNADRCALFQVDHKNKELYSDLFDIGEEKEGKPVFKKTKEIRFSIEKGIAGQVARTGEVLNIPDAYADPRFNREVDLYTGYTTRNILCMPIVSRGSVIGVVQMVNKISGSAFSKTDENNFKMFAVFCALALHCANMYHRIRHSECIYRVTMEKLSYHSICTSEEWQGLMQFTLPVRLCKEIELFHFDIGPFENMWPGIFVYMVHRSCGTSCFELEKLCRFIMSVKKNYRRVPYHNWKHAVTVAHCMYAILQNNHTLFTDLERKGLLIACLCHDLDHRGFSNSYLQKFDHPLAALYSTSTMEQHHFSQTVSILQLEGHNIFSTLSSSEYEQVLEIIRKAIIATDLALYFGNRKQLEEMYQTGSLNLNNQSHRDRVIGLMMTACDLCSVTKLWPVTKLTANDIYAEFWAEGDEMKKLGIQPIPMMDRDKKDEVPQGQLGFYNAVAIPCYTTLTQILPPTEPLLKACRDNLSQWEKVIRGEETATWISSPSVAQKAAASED

Take `Cn1cc(-c2ccncc2)c(-c2ccc(OCc3ccc4ccccc4c3)cc2)n1`: the CLint scaled in series [1] is 5 L/h/kg. In addition, in series [2], the inhibition amounted to 25%.
In the same order, the values of `Cn1cc(-c2ccncc2)c(-c2ccc(OCB3C=Cc4ccccc4N3)cc2)n1` are 2.5 L/h/kg and 48%.
On to `CN(C(=O)c1ccc2ncsc2c1)c1ccc(OCc2ccc3ccccc3c2)cc1`, for which, in series [1], the CLint scaled is 2.9 L/h/kg. The molecule further yielded an inhibition in series [2] of 5%.
In the same order, the values of `CN(C(=O)c1csc(-c2cccnc2)n1)c1ccc(OCc2ccc3ccccc3c2)cc1` are above 17 L/h/kg and 2%.
As to `CN(C(=O)c1cc(-c2ccccn2)[nH]n1)c1ccc(OCB2C=Cc3ccccc3N2)cc1`, the CLint scaled in series [1] was 1.5 L/h/kg. This molecule came in with a 50% inhibitory concentration (IC50) in series [3] of 0.064 µM.
Take `CN(C(=O)c1cc(-c2ccccc2)n[nH]1)c1ccc(OCc2ccc3ccccc3c2)cc1`: the CLint scaled in series [1] is 0.41 L/h/kg. The same molecule came in with an inhibition in series [2] of 3%.
In the same order, the values of `CN(C(=O)c1ccncc1)c1ccc(OCB2C=Cc3ccccc3N2)cc1` are 6.9 L/h/kg and 11%.
In the case of `CN(C(=O)c1cc(-c2ccccn2)[nH]n1)c1ccc(OCc2ccc3ccccc3c2)cc1`, the CLint scaled in series [1] is 1.8 L/h/kg. In series [2], the inhibition came out at 4%.
Regarding `CN(C(=O)c1csc(-c2cccnc2)n1)c1ccc(OCB2C=Cc3ccccc3N2)cc1`, the CLint scaled in series [1] is above 17 L/h/kg. In series [3], half-maximal inhibition (IC50) was put at 0.33 µM.
In the case of `CN(C(=O)c1csc(-c2cccnc2)n1)c1ccc(OCc2ccc3ccccc3n2)cc1`, the CLint scaled in series [1] was above 17 L/h/kg. In series [3], this molecule had an IC50 of 0.17 µM.
For `CN(C(=O)c1ccncc1)c1ccc(OCc2ccc3ccccc3c2)cc1`, in series [1], the CLint scaled was 4.5 L/h/kg. In series [4], this molecule came in with an inhibition of 2%.
On to `Cn1cc(-c2ccncc2)c(-c2ccc(OCc3ccc4ccccc4n3)cc2)n1` [MARDEPODECT], for which, in series [1], the CLint scaled is 1.9 L/h/kg.
Regarding `CN(C(=O)c1cc(-c2ccccc2)n[nH]1)c1ccc(OCB2C=Cc3ccccc3N2)cc1`, the CLint scaled in series [1] was 0.34 L/h/kg. This molecule showed an IC50 in series [3] of 1.8 µM.
For the molecule `CN(C(=O)c1ccncc1)c1ccc(OCc2ccc3ccccc3n2)cc1`, in series [1], the CLint scaled is 0.9 L/h/kg.
Still for that read-out and setting: the figure for `CN(C(=O)c1cc(-c2ccccc2)n[nH]1)c1ccc(OCc2ccc3ccccc3n2)cc1` is 1.3 L/h/kg.
As to `CN(C(=O)c1ccc2ncsc2c1)c1ccc(OCB2C=Cc3ccccc3N2)cc1`, the CLint scaled in series [1] was 4.4 L/h/kg. For the same molecule, in series [2], the inhibition was found to be 45%.
On to `CN(C(=O)c1ccc2ncsc2c1)c1ccc(OCc2ccc3ccccc3n2)cc1`, for which the CLint scaled in series [1] was 1.9 L/h/kg.
Still for that read-out and setting: next, `CN(C(=O)c1cc(-c2ccccn2)n[nH]1)c1ccc(OCc2ccc3ccccc3n2)cc1`: 2.1 L/h/kg.

For orientation: inhibition means the percentage by which the read-out fell short of the control. High values mean a strong effect, low ones a weak effect. As a reminder, the IC50 is the midpoint of a concentration-inhibition curve.

Values taken from ChEMBL document CHEMBL3593194, “BN/CC isosterism in borazaronaphthalenes towards phosphodiesterase 10A (PDE10A) inhibitors” (Bioorg Med Chem, 2015).
